Publication PMC4716096 (Kidney Research and Clinical Practice, 2012)

Key:
[1] = n-octanol versus water; cited from earlier work
[2] = Pharmacokinetic profile of tacrolimus; type: in vivo, human; conditions: dose-adjusted whole-blood concentrations; P=0.024 and 0.031
In short: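 Stable Korean kidney recipients (n=18; ≥20 y, ≥6 months post-transplant, creatinine <2.0 mg/dL) on steroid/mycophenolate/tacrolimus, trough-targeted 5–10 ng/mL. Fasting; whole blood drawn pre-morning dose (C0) and at 1–4 h post-dose; mass spectrometry. AUC0–4 by linear trapezoidal rule; values dose-adjusted. Lean/fat mass by bioelectrical impedance; groups split at median, compared by Mann-Whitney U (P<0.05).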

[3] = transplant recipient group with a high BMI; cited from earlier work

Q: What does the source list for `C=CC[C@@H]1/C=C(\C)C[C@H](C)C[C@H](OC)[C@H]2O[C@@](O)(C(=O)C(=O)N3CCCC[C@H]3C(=O)O[C@H](/C(C)=C/[C@@H]3CC[C@@H](O)[C@H](OC)C3)[C@H](C)[C@@H](O)CC1=O)[C@H](C)C[C@@H]2OC` [tacrolimus]?
A: partition coefficient of tacrolimus in n-octanol relative to water [1]: 1000 fold; C0 and C4 in the high-fat group compared with the low-fat group [2]: significantly elevated; tacrolimus levels [3]: higher than 15 ng/mL
